Screening results deposited in PubChem BioAssay by Broad Institute.
Shown are actives, neighbours in structure and some others; about 2.7% of the full set was active somewhere.
F508del corr – CFTR F508del correction in bronchial cells. CFBE cells, YFP halide quenching; stimulated with forskolin plus potentiator P3; % fluorescence drop versus neutral controls. activity (quench increase), % at 7.58 µM. 350,000 tested, 0.36% active. AID 720511;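 active means mean added fluorescence quench of at least 8% versus neutral control, with both replicates also reaching 8%; inconclusive means only one of the mean or replicate conditions met; inactive means mean below 8% and not both replicates reaching 8%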;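 further: cells transiently co-express mutant CFTR-F508del with the halide-sensitive YFP; corrector assay measuring rescue of mutant channel to the surface after 24 h compound exposure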
E-sel inducer – induces E-selectin expression in human endothelial cells. activation, % at 7.58 µM. 260,000 tested, 0.37% active. HUVEC E-selectin immunofluorescence imaging; normalized: neutral wells 0, TNF-alpha wells 100. P16581;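 active means mean E-selectin-positive cell signal at least 10% of the positive control, reached in at least 60% of replicates, without over 20% cell loss; inconclusive means no rule given, readout overlaps actives, possibly toxicity-flagged; inactive means the rest, including those meeting only one limit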
Target sequence (P16581 whole entry, looked up): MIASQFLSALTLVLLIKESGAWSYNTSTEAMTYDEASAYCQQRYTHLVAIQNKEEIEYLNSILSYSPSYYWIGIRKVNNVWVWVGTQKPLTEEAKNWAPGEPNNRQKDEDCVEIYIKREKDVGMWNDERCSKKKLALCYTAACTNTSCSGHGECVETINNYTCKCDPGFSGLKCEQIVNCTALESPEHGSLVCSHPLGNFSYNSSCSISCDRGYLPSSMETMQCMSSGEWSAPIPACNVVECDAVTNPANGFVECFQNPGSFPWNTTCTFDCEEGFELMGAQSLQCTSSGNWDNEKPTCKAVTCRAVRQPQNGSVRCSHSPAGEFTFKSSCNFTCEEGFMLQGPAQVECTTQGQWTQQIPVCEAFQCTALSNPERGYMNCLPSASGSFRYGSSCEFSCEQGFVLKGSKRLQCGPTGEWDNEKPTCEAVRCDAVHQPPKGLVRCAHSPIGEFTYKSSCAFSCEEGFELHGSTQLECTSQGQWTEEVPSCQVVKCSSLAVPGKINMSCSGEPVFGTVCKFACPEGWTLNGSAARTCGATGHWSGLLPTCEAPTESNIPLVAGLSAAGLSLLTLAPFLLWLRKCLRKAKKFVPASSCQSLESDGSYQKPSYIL
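Read-out basis: % PE-positive cells; Test system: HUVEC primary endothelial cells; Technique: immunofluorescence imaging; Dosing: single-point compound dose.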
FGF22 binding-1 – binders of recombinant human FGF22 by thermal shift | SYPRO orange fluorescence; percent of sucrose octasulfate shift, DMSO zero | Q9HCT0 | activity (Tm shift, normalised), % at 9.99 µM | 340,000 tested, 1.5% active;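 active means mean Tm shift, scaled 0 neutral to 100 positive control, at about 1.3% or above, every replicate too, limit read from the data; inconclusive means no clear call, values can overlap the other calls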
Target sequence (Q9HCT0 whole entry, looked up): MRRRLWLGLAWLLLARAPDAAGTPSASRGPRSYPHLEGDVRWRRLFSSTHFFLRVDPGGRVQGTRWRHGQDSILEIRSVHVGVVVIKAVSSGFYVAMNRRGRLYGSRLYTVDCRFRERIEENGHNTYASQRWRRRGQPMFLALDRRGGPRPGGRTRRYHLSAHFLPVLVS
S100A4 MyoIIA – S100A4-myosin IIA interaction inhibition | S100A4/TAMRA-MyoIIA peptide fluorescence polarization | 360,000 tested, 0.14% active | AID 652163 | P26447 | inhibition, % at 10.7 µM;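 active means mean inhibition of at least 70% across replicates, with every replicate also reaching that level; inconclusive means mean inhibition reaches 70% but some replicates fall short; inactive means mean inhibition below 70%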
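System – human S100A4 monomer protein, biochemical binding assay · Buffer or medium – Calcium-containing HEPES buffer, pH 7.2 · Timing – 5 min between mix addition and reading · Also added – TAMRA-labelled myosin IIA heavy-chain peptide probe, 5 nM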
Env fusion inh – blocks HIV Env-driven cell-cell fusion | HeLa-JRFL Env/CEM21 cell fusion, luciferase | 360,000 tested, 1.1% active | inhibition, % at 12.3 µM;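 active means mean replicate inhibition score of at least 50 and every replicate individually at or above 50; inconclusive means only one of the two criteria met; inactive means mean below 50 and not all replicates reaching 50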
FGF22 binding-2 – binds human FGF22 shifting its melting temperature; shares compounds with FGF22 binding-1; recombinant FGF22 thermal shift, SYPRO orange fluorescence; thermal shift activity, °C (ΔTm) at 38 µM; 1,000 tested, 2% active; AID 720646;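 active means fitted rise in melting shift crosses a set limit at or below the top valid dose tested; inconclusive means flat fit at mid-level activity, or a poor quality fit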
FGF22 TSA DP – binders of human FGF22 by thermal shift; shares compounds with FGF22 binding-1; Thermal shift assay, SYPRO orange, melting temperature shift; Tm shift (activity), % at 38 µM; 50 tested, under 10 active;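 active means compounds whose fitted dose curve of melting temperature shift rises past a set threshold within the tested doses; inconclusive means flat curve at moderate activity, or poor curve fit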
SYPRO no-protein – counter-screen for FGF22 binders: compound-only thermal shift, no protein | AID 743019 | 1,000 tested, 2% active | AC50, µM (titrated, usually from 38 µM) | compound-only SYPRO orange thermal shift counter-screen | shares compounds with FGF22 binding-1;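 active means rising signal whose fitted curve reaches the 0.54 level within the top valid dose, showing a melting point, actives reach about 13 µM in these data; inactive means the rest, including activity in the opposite direction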; further: value is where the raw curve crosses a fixed level and not half-maximal
Of the large screens only hits and unclear results are named; the others gave an inactive call (follow-up assays come after a bar, where shown).

Cc1ccc(S(=O)(=O)N[C@H]2C=C[C@@H](CC(=O)N3CCc4ccccc4C3)O[C@@H]2CO)cc1	FGF22 binding-1 1.3 | FGF22 binding-2 inactive | SYPRO no-protein inactive
O=C(c1cccnc1)N1C[C@@H]2[C@H](c3ccccc31)[C@H](CO)N2C(=O)C1CCCC1	none (no result: Env fusion inh)
C[C@H](CO)N1C[C@H](C)[C@@H](CN(C)C(=O)c2cccc(F)c2)Oc2ncc(C3=CCCCC3)cc2C1=O	none
O=[N+]([O-])c1ccc2oc(/C=C/c3ccc(O)cc3)nc2c1	FGF22 binding-1 1.8, Env fusion inh inconclusive | FGF22 binding-2 inactive | SYPRO no-protein inactive
O=C(OCC(=O)c1cccs1)c1cccc(C(=O)OCC(=O)c2cccs2)n1	FGF22 binding-1 2.2 (no result: E-sel inducer, Env fusion inh) | FGF22 binding-2 inactive | SYPRO no-protein inactive
CC(C)(C)S(=O)(=O)/C(C#N)=N/Nc1ccc(Cl)cc1	FGF22 binding-1 1.7, Env fusion inh 58.4 (no result: E-sel inducer) | FGF22 binding-2 inactive | SYPRO no-protein inactive
Cc1noc(C)c1S(=O)(=O)N(C)C[C@H]1OCCCC[C@H](C)Oc2ccc(NC(=O)Cc3ccccc3)cc2C(=O)N([C@@H](C)CO)C[C@H]1C	none
C=C1[C@@H](O)[C@H](Cc2ccccc2)N(Cc2ccccc2Br)S1(=O)=O	FGF22 binding-1 1.4 | FGF22 binding-2 inactive | SYPRO no-protein inactive
O=C(CCn1c(=O)c2sccc2n(CC(=O)NCc2ccco2)c1=O)NCc1ccccc1	none (no result: F508del corr, E-sel inducer, FGF22 binding-1, S100A4 MyoIIA)
CCc1nnc(NS(=O)(=O)c2ccc(NC(=O)c3ccc(Br)cc3)cc2)s1	FGF22 binding-1 1.6 (no result: E-sel inducer) | FGF22 binding-2 inactive | SYPRO no-protein inactive
Cc1ccc(S(=O)(=O)Nc2ccc3c(c2)C(=O)N([C@H](C)CO)C[C@H](C)[C@@H](CN(C)C(=O)Nc2ccc(C(F)(F)F)cc2)OCCCC[C@H](C)O3)cc1	none
COCC(=O)Nc1ccc2c(c1)OC[C@@H](C)N(C(=O)COC)C[C@H](C)[C@@H](OC)CN(C)C2=O	none (no result: Env fusion inh)
CC(=O)Nc1ccc(/C(C)=N/Nc2nc(Nc3ccccc3)nc(N3CCOCC3)n2)cc1	FGF22 binding-1 1.6 (no result: E-sel inducer) | FGF22 binding-2 inactive | SYPRO no-protein inactive
CCc1nnc(NS(=O)(=O)c2ccc(Nc3ccc([N+](=O)[O-])c4nonc34)cc2)s1	FGF22 binding-1 2.0 (no result: E-sel inducer) | FGF22 binding-2 inactive | SYPRO no-protein inactive
C[C@@H]1CN([C@@H](C)CO)C(=O)c2cc(NC(=O)Nc3ccc(C(F)(F)F)cc3)ccc2O[C@@H](C)CCCCO[C@H]1CN(C)Cc1ccc(Cl)c(Cl)c1	none
Cc1ccc(NC(=O)COC(=O)Cn2cnc3c2c(=O)n(C)c(=O)n3C)cc1F	FGF22 binding-1 30.1 (no result: E-sel inducer) | FGF22 binding-2 inactive | SYPRO no-protein inactive
COC(=O)C(CC#Cc1ccc2c(c1)[C@]1(C(=O)N2)[C@H](c2ccccc2OCCO)N2[C@H](c3ccccc3)[C@H](c3ccccc3)OC(=O)[C@H]2[C@@H]1C(=O)N1CCCCCCC1)C(=O)OC	none (no result: E-sel inducer, FGF22 binding-1)
O=C(C1CCC1)N1CCN(c2ccc(C(F)(F)F)cc2[N+](=O)[O-])CC1	none
COc1ccccc1NC(=O)N[C@@H]1CC[C@@H](CCn2cc(-c3ccccc3OC)nn2)O[C@@H]1CO	FGF22 binding-1 1.7 | FGF22 binding-2 inactive | SYPRO no-protein inactive
COC(=O)CN(C(=S)Nc1ccccc1)C1CC(=O)N(c2ccc(OC)cc2)C1=O (stereo not given)	none (no result: E-sel inducer, Env fusion inh)
O=C(Nc1ccc(F)cc1)N[C@H]1C=C[C@H](CC(=O)N2CCCCC2)O[C@@H]1CO	none
Cc1ccc(S(=O)(=O)N[C@H]2C=C[C@H](CC(=O)N3CCc4ccccc4C3)O[C@H]2CO)cc1	FGF22 binding-1 1.3 | FGF22 binding-2 inactive | SYPRO no-protein inactive
COCc1cc(=O)n2[nH]cc(-c3ccccc3)c2n1	none (no result: E-sel inducer)
COC(=O)[C@H]1[C@H](CO)[C@H]2Cn3c(ccc(C4=CCCCC4)c3=O)[C@H]2N1CCC(F)(F)F	none (no result: F508del corr, Env fusion inh)
O=C(N/N=C/c1c(O)ccc2ccccc12)c1[nH]ncc1Br	FGF22 binding-1 1.3 (no result: F508del corr, E-sel inducer) | FGF22 binding-2 inactive | SYPRO no-protein inactive
CC(C)NC(=O)NCC[C@H]1CC[C@@H](NS(=O)(=O)c2ccc(-c3ccccc3)cc2)[C@@H](CO)O1	none
COc1ccc(Br)cc1S(=O)(=O)Nc1ncccc1C	FGF22 binding-1 1.5 (no result: E-sel inducer) | FGF22 binding-2 inactive | SYPRO no-protein inactive
CCOc1cc(C)c(Cl)cc1S(=O)(=O)n1cnc2ccccc21	none (no result: F508del corr, E-sel inducer, FGF22 binding-1, S100A4 MyoIIA)
NS(=O)(=O)c1ccc(NC(=O)CN2CCCCC2)cc1	none (no result: F508del corr, E-sel inducer, FGF22 binding-1, S100A4 MyoIIA)
CCCCc1c(-c2cccc(F)c2)ncn1CCc1ccccc1OC	none
CCc1nnc(NC(=O)CN2CCN(Cc3ccc(C)cc3)CC2)s1	FGF22 binding-1 1.7 (no result: E-sel inducer) | FGF22 binding-2 inactive | SYPRO no-protein inactive
C[C@@H]1CN([C@@H](C)CO)C(=O)c2cc(NC(=O)c3ccccc3)ccc2O[C@@H](C)CCCCO[C@@H]1CN(C)C(=O)NC1CCCCC1	none (no result: S100A4 MyoIIA)
COc1ccc(C)cc1NS(=O)(=O)c1ccc(NS(=O)(=O)c2ccc(NC(C)=O)cc2)cc1	FGF22 binding-1 2.9 (no result: E-sel inducer, Env fusion inh) | FGF22 binding-2 inactive | FGF22 TSA DP inactive | SYPRO no-protein inactive
COc1cc(NS(=O)(=O)c2ccc(NS(=O)(=O)c3ccc(NC(C)=O)cc3)cc2)nc(OC)n1	FGF22 binding-1 1.4 | FGF22 binding-2 inactive | SYPRO no-protein inactive
O=C(C[C@@H]1C=C[C@H](NC(=O)Nc2ccc(C(F)(F)F)cc2)[C@H](CO)O1)NCc1cc(F)cc(F)c1	none
Cc1noc(C)c1S(=O)(=O)Nc1ccc2c(c1)CC(=O)N([C@@H](C)CO)C[C@H](C)[C@H](CN(C)S(=O)(=O)c1ccccc1)O2	none
COc1ccc(S(=O)(=O)Nc2ccc(NC(C)=O)cc2)cc1Cl	FGF22 binding-1 1.7 (no result: E-sel inducer) | FGF22 binding-2 inactive | SYPRO no-protein inactive
CCCN1C[C@@H](C)[C@@H](OC)CN(C)C(=O)c2ccc(NC(=O)C3CC3)cc2OC[C@@H]1C	none (no result: Env fusion inh)
Cc1ccc(S(=O)(=O)N(C)C[C@H]2Oc3ncc(-c4ccccc4)cc3C(=O)N([C@H](C)CO)C[C@H]2C)cc1	none
Cc1ccc(N(C(=O)c2csnn2)C(C(=O)NC2CCCC2)c2ccccn2)c(C)c1 (stereo not given)	FGF22 binding-1 1.6 (no result: E-sel inducer) | FGF22 binding-2 inactive | SYPRO no-protein inactive
COc1ccc(C(=O)C2CCCN(C(=O)c3cc(C(C)C)no3)C2)cc1F (stereo not given)	FGF22 binding-1 9.8 | FGF22 binding-2 inactive | SYPRO no-protein inactive
O=C(C1CC1)N1CC2(C1)[C@H](c1ccccc1)[C@@H](CO)N2Cc1ccc(Cl)cc1	FGF22 binding-1 2.9 (no result: Env fusion inh) | FGF22 binding-2 inactive | SYPRO no-protein inactive
O=C(Nc1ccc2c(c1)OCO2)c1ccc(NC2CC2)c([N+](=O)[O-])c1	FGF22 binding-1 1.6 (no result: F508del corr, E-sel inducer) | FGF22 binding-2 inactive | SYPRO no-protein inactive
CC(=O)N(C)C[C@H]1Oc2cc(-c3cccc(C#N)c3)ccc2S(=O)(=O)N([C@H](C)CO)C[C@H]1C	none
